Entries after “also recorded” stand apart in the source; their conditions may differ.
Test: Safety and tolerability
Format: in vivo, human
How it was run: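 Open-label multicentre phase I/IIa trial in adults with advanced or metastatic solid tumours. Part 1 used 3+3 oral capsule escalation at 50–800 mg/day to define DLT and MTD. Part 2 gave tablets. Treatment continued until progression, intolerable AE or study end, with dose decisions by a safety monitoring board. AEs of special interest were monitored. The safety population was all dosed patients, summarised by dose level.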

Cn1cc(-c2ccc3c(c2)ncn3-c2cc(NS(=O)(=O)C3CC3)cc(-c3ccc(F)cc3F)c2)cn1 [ODM-203]
Decreased appetite (capsule 600 mg (n=30)): 9 (30.0) n (%) | Diarrhoea (capsule 600 mg (n=30)): 17 (56.7) n (%) | Dry mouth (capsule 600 mg (n=30)): 14 (46.7) n (%) | Dry skin (capsule 600 mg (n=30)): 1 (3.3) n (%) | Dysgeusia (capsule 600 mg (n=30)): 5 (16.7) n (%) | Epistaxis (capsule 600 mg (n=30)): 8 (26.7) n (%) | Fatigue (capsule 600 mg (n=30)): 10 (33.3) n (%) | Hyperbilirubinaemia (capsule 600 mg (n=30)): 10 (33.3) n (%) | Hyperphosphataemia (capsule 600 mg (n=30)): 6 (20.0) n (%) | Hypertension (capsule 600 mg (n=30)): 5 (16.7) n (%) | Jaundice (capsule 600 mg (n=30)): 10 (33.3) n (%) | Mucosal inflammation (capsule 600 mg (n=30)): 1 (3.3) n (%) | Myalgia (capsule 600 mg (n=30)): 4 (13.3) n (%) | Nasal dryness (capsule 600 mg (n=30)): 5 (16.7) n (%) | Nausea (capsule 600 mg (n=30)): 4 (13.3) n (%) | Onycholysis (capsule 600 mg (n=30)): 6 (20.0) n (%) | Palmar-plantar eryrthodysaestesia (capsule 600 mg (n=30)): 11 (36.7) n (%) | Related AE (capsule 600 mg (n=30)): 30 (100) n (%) | Related SAEs (capsule 600 mg (n=30)): 8 (26.7) n (%) | Stomatitis (capsule 600 mg (n=30)): 11 (36.7) n (%) | Vomiting (capsule 600 mg (n=30)): 2 (6.7) n (%) | Weight decreased (capsule 600 mg (n=30)): 10 (33.3) n (%) | patients with a DLT (punctate keratitis) (capsule 800 mg): 1 patient | AE leading to death (capsule 800 mg (n=7)): 0 n (%) | AE leading to discontinuation (capsule 800 mg (n=7)): 3 (42.9) n (%) | AE leading to dose reduction (capsule 800 mg (n=7)): 0 n (%) | AE leading to treatment interruption (capsule 800 mg (n=7)): 5 (71.4) n (%) | Alopecia (capsule 800 mg (n=7)): 5 (71.4) n (%) | Any AE (capsule 800 mg (n=7)): 7 (100) n (%) | Arthralgia (capsule 800 mg (n=7)): 4 (57.1) n (%) | Asthenia (capsule 800 mg (n=7)): 2 (28.6) n (%) | Blood bilirubin increased (capsule 800 mg (n=7)): 3 (42.9) n (%) | Conjugated bilirubin increased (capsule 800 mg (n=7)): 0 n (%) | Decreased appetite (capsule 800 mg (n=7)): 1 (14.3) n (%) | Diarrhoea (capsule 800 mg (n=7)): 4 (57.1) n (%) | Dry skin (capsule 800 mg (n=7)): 1 (14.3) n (%) | Dysgeusia (capsule 800 mg (n=7)): 1 (14.3) n (%) | Epistaxis (capsule 800 mg (n=7)): 3 (42.9) n (%) | Fatigue (capsule 800 mg (n=7)): 2 (28.6) n (%) | Hyperbilirubinaemia (capsule 800 mg (n=7)): 4 (57.1) n (%) | Hyperphosphataemia (capsule 800 mg (n=7)): 3 (42.9) n (%) | Hypertension (capsule 800 mg (n=7)): 0 n (%) | Jaundice (capsule 800 mg (n=7)): 2 (28.6) n (%) | Mucosal inflammation (capsule 800 mg (n=7)): 0 n (%) | Myalgia (capsule 800 mg (n=7)): 2 (28.6) n (%) | Nasal dryness (capsule 800 mg (n=7)): 0 n (%) | Nausea (capsule 800 mg (n=7)): 0 n (%) | Onycholysis (capsule 800 mg (n=7)): 2 (28.6) n (%) | Palmar-plantar eryrthodysaestesia (capsule 800 mg (n=7)): 1 (14.3) n (%) | Related AE (capsule 800 mg (n=7)): 7 (100) n (%) | Related SAEs (capsule 800 mg (n=7)): 1 (14.3) n (%) | Stomatitis (capsule 800 mg (n=7)): 4 (57.1) n (%) | Vomiting (capsule 800 mg (n=7)): 0 n (%) | Weight decreased (capsule 800 mg (n=7)): 1 (14.3) n (%) | maximum tolerated dose (MTD) (capsule, up to 800 mg once daily): not established; also recorded: not reached | arthralgia grade 3 events (in vivo): two | hypertension considered related to study treatment (in vivo): 14 patients | hypertension events of grade 3 or higher (in vivo): three | myalgia grade 3 (in vivo): two | increased alanine transaminase levels (of 30 patients treated with 400 mg/day): three | Hypertension (patients): 19% | Myalgia (patients): 16.7% | back pain (patients): 11.9% | grade 3 hypertension (patients): 3.6% | ocular events (patients): 19.0% | AEs leading to dose reductions (patients, N=84): 10.7% | AEs leading to treatment interruption (patients, N=84): 72.6% | bilirubin increase-related events (patients, N=84): 75% | diarrhoea (AE related to treatment) (patients, N=84): 50% | dry mouth (AE related to treatment) (patients, N=84): 34.5% | events resulting in treatment discontinuation (patients, N=84): 35.7% | palmar-plantar eryrthrodysesthesia (AE related to treatment) (patients, N=84): 35.7% | stomatitis (AE related to treatment) (patients, N=84): 40.5% | AEs considered related to the treatment (share of AEs, all doses): 70.4% | AEs grade 1 or 2 in severity (share of AEs, all doses): 89.2% | AE leading to death (tablet 200 mg (n=3)): 0 n (%) | AE leading to discontinuation (tablet 200 mg (n=3)): 0 n (%) | AE leading to dose reduction (tablet 200 mg (n=3)): 0 n (%) | AE leading to treatment interruption (tablet 200 mg (n=3)): 0 n (%) | Alopecia (tablet 200 mg (n=3)): 1 (33.3) n (%) | Any AE (tablet 200 mg (n=3)): 3 (100) n (%) | Arthralgia (tablet 200 mg (n=3)): 1 (33.3) n (%) | Asthenia (tablet 200 mg (n=3)): 0 n (%) | Blood bilirubin increased (tablet 200 mg (n=3)): 2 (66.7) n (%) | Conjugated bilirubin increased (tablet 200 mg (n=3)): 0 n (%) | Decreased appetite (tablet 200 mg (n=3)): 1 (33.3) n (%) | Diarrhoea (tablet 200 mg (n=3)): 0 n (%) | Dry mouth (tablet 200 mg (n=3)): 1 (33.3) n (%) | Dry skin (tablet 200 mg (n=3)): 0 n (%) | Dysgeusia (tablet 200 mg (n=3)): 1 (33.3) n (%) | Epistaxis (tablet 200 mg (n=3)): 0 n (%) | Fatigue (tablet 200 mg (n=3)): 1 (33.3) n (%) | Hyperbilirubinaemia (tablet 200 mg (n=3)): 0 n (%) | Hyperphosphataemia (tablet 200 mg (n=3)): 0 n (%) | Hypertension (tablet 200 mg (n=3)): 1 (33.3) n (%) | Jaundice (tablet 200 mg (n=3)): 0 n (%) | Mucosal inflammation (tablet 200 mg (n=3)): 0 n (%) | Myalgia (tablet 200 mg (n=3)): 1 (33.3) n (%) | Nasal dryness (tablet 200 mg (n=3)): 0 n (%) | Nausea (tablet 200 mg (n=3)): 0 n (%) | Onycholysis (tablet 200 mg (n=3)): 0 n (%) | Palmar-plantar eryrthodysaestesia (tablet 200 mg (n=3)): 0 n (%) | Related AE (tablet 200 mg (n=3)): 3 (100) n (%) | Related SAEs (tablet 200 mg (n=3)): 0 n (%) | Stomatitis (tablet 200 mg (n=3)): 1 (33.3) n (%) | Vomiting (tablet 200 mg (n=3)): 0 n (%) | Weight decreased (tablet 200 mg (n=3)): 0 n (%) | AE leading to death (tablet 300 mg (n=3)): 0 n (%) | AE leading to discontinuation (tablet 300 mg (n=3)): 0 n (%) | AE leading to dose reduction (tablet 300 mg (n=3)): 1 (33.3) n (%) | AE leading to treatment interruption (tablet 300 mg (n=3)): 1 (33.3) n (%) | Alopecia (tablet 300 mg (n=3)): 1 (33.3) n (%) | Any AE (tablet 300 mg (n=3)): 3 (100) n (%) | Arthralgia (tablet 300 mg (n=3)): 2 (66.7) n (%) | Asthenia (tablet 300 mg (n=3)): 3 (100) n (%) | Blood bilirubin increased (tablet 300 mg (n=3)): 0 n (%) | Conjugated bilirubin increased (tablet 300 mg (n=3)): 1 (33.3) n (%) | Decreased appetite (tablet 300 mg (n=3)): 2 (66.7) n (%) | Diarrhoea (tablet 300 mg (n=3)): 1 (33.3) n (%) | Dry mouth (tablet 300 mg (n=3)): 1 (33.3) n (%) | Dry skin (tablet 300 mg (n=3)): 1 (33.3) n (%) | Dysgeusia (tablet 300 mg (n=3)): 1 (33.3) n (%) | Epistaxis (tablet 300 mg (n=3)): 1 (33.3) n (%) | Fatigue (tablet 300 mg (n=3)): 0 n (%) | Hyperbilirubinaemia (tablet 300 mg (n=3)): 1 (33.3) n (%) | Hyperphosphataemia (tablet 300 mg (n=3)): 1 (33.3) n (%) | Hypertension (tablet 300 mg (n=3)): 0 n (%) | Jaundice (tablet 300 mg (n=3)): 1 (33.3) n (%) | Mucosal inflammation (tablet 300 mg (n=3)): 1 (33.3) n (%) | Myalgia (tablet 300 mg (n=3)): 0 n (%) | Nasal dryness (tablet 300 mg (n=3)): 1 (33.3) n (%) | Nausea (tablet 300 mg (n=3)): 0 n (%) | Onycholysis (tablet 300 mg (n=3)): 0 n (%) | Palmar-plantar eryrthodysaestesia (tablet 300 mg (n=3)): 1 (33.3) n (%) | Related AE (tablet 300 mg (n=3)): 3 (100) n (%) | Related SAEs (tablet 300 mg (n=3)): 1 (33.3) n (%) | Stomatitis (tablet 300 mg (n=3)): 0 n (%) | Vomiting (tablet 300 mg (n=3)): 1 (33.3) n (%) | Weight decreased (tablet 300 mg (n=3)): 2 (66.7) n (%) | AE leading to death (tablet 400 mg (n=30)): 5 (16.7) n (%) | AE leading to discontinuation (tablet 400 mg (n=30)): 9 (30.0) n (%) | AE leading to dose reduction (tablet 400 mg (n=30)): 6 (20.0) n (%) | AE leading to treatment interruption (tablet 400 mg (n=30)): 28 (93.3) n (%) | Alopecia (tablet 400 mg (n=30)): 10 (33.3) n (%) | Any AE (tablet 400 mg (n=30)): 30 (100) n (%) | Arthralgia (tablet 400 mg (n=30)): 9 (30.0) n (%) | Asthenia (tablet 400 mg (n=30)): 10 (33.3) n (%) | Blood bilirubin increased (tablet 400 mg (n=30)): 15 (50.0) n (%) | Conjugated bilirubin increased (tablet 400 mg (n=30)): 7 (23.3) n (%) | Decreased appetite (tablet 400 mg (n=30)): 11 (36.7) n (%) | Diarrhoea (tablet 400 mg (n=30)): 19 (63.3) n (%) | Dry mouth (tablet 400 mg (n=30)): 12 (40.0) n (%) | Dry skin (tablet 400 mg (n=30)): 7 (23.3 n (%) | Dysgeusia (tablet 400 mg (n=30)): 10 (33.3) n (%) | Epistaxis (tablet 400 mg (n=30)): 14 (46.7) n (%) | Fatigue (tablet 400 mg (n=30)): 9 (30.0) n (%) | Hyperbilirubinaemia (tablet 400 mg (n=30)): 11 (36.7) n (%) | Hyperphosphataemia (tablet 400 mg (n=30)): 8 (26.7) n (%) | Hypertension (tablet 400 mg (n=30)): 8 (26.7) n (%) | Jaundice (tablet 400 mg (n=30)): 11 (36.7) n (%) | Mucosal inflammation (tablet 400 mg (n=30)): 7 (23.3) n (%) | Myalgia (tablet 400 mg (n=30)): 3 (10.0) n (%) | Nasal dryness (tablet 400 mg (n=30)): 6 (20.0) n (%) | Nausea (tablet 400 mg (n=30)): 7 (23.3) n (%) | Onycholysis (tablet 400 mg (n=30)): 3 (10.0) n (%) | Palmar-plantar eryrthodysaestesia (tablet 400 mg (n=30)): 15 (50.0) n (%) | Related AE (tablet 400 mg (n=30)): 29 (96.7) n (%) | Related SAEs (tablet 400 mg (n=30)): 4 (13.3) n (%) | Stomatitis (tablet 400 mg (n=30)): 17 (56.7) n (%) | Vomiting (tablet 400 mg (n=30)): 5 (16.7) n (%) | Weight decreased (tablet 400 mg (n=30)): 5 (16.7) n (%)

From publication PMC7709506 (ESMO Open, 2020)
